Shown are actives, neighbours in structure and some others; about 2.6% of the full set was active somewhere.
AF4-AF9 inh: blocks AF4 peptide binding to human AF9. P42568. AlphaScreen, biotin-AF4 peptide binding to FLAG-AF9. inhibition, % at 10 µM. 350,000 tested, 0.47% active. AID 651704;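 active = every replicate reaching a set inhibition limit, whatever the replicate mean, cut at about 25% in these data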;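 note: 0% = plate neutral control median and 100% = total signal loss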
INS-1E GSIS act: GLuc luminescence reporter in INS-1E cells, primary screen for activators of glucose-dependent secretion of insulin; INS-1E GLuc reporter insulin secretion, 2-3 h; activation, % at 16.6 µM; 370,000 tested, 0.61% active;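 active = lowest replicate activation of at least 40%, so every replicate reaches that level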;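 note: 0% = median of neutral control wells and 100% = median of IBMX positive control wells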
E-sel inducer: induces E-selectin expression in human endothelial cells; P16581; HUVEC E-selectin immunofluorescence imaging; normalized: neutral wells 0, TNF-alpha wells 100; activation, % at 7.58 µM; 260,000 tested, 0.37% active;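 active = mean E-selectin-positive cell signal at least 10% of the positive control, reached in at least 60% of replicates, without over 20% cell loss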
Target sequence (P16581 whole entry, looked up): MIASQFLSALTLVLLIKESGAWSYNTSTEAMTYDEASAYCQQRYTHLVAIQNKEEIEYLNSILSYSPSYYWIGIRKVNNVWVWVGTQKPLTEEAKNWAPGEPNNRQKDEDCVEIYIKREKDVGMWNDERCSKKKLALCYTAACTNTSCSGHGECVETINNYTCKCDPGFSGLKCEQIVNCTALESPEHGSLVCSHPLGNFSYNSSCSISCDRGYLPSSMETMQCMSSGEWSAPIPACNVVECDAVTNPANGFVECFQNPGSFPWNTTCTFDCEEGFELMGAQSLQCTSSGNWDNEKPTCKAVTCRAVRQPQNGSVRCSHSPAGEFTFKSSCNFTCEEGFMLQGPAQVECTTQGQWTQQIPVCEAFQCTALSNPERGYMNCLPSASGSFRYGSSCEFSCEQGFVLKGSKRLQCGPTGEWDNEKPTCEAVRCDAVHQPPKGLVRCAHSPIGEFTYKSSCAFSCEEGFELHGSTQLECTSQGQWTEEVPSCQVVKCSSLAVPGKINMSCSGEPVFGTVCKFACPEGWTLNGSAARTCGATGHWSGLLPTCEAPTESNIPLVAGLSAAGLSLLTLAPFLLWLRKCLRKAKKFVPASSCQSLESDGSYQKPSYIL
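Read-out: % PE-positive cells | Test system: HUVEC | Doses: One compound dose added by pin transfer | Buffer or medium: EGM-2 over gelatin coat | Signal: Immunofluorescence imaging | Benchmarks: TNF-alpha, DMSO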
rRNA inh HTS: selective bacterial rRNA inhibition in E. coli | E. coli WT GFP vs humanized-ribosome RFP mutants, fluorescence, 24 h; hits give low values; DMSO median 0, no signal -100 | GFP signal change (wild-type ribosome), % (concentration not given with the values) | 350,000 tested, 1.6% active;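 active = significant combined selectivity score with lowered wild-type GFP, culture density cut under 30%, mutant RFP and density less affected; inactive = any of these conditions unmet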
RAD52 anneal inh: RAD52 (human) annealing inhibition. P43351. recombinant RAD52 DNA annealing, FRET fluorescence. inhibition, % at 18.7 µM. 360,000 tested, 0.46% active;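 active = every replicate showing at least 50% inhibition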
RAD54 branch: RAD54 (human) branch migration inhibition; AID 602329; Q92698; 360,000 tested, 0.14% active; RAD54 Holliday junction branch migration, FAM/BHQ fluorescence; inhibition, % at 10.4 µM;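 active = mean normalized replicate activity at least 40 and at least half of replicates scoring 40 or more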;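 note: 0% = median of neutral control wells and 100% = median of positive control wells; inhibitors cause a drop in the FAM fluorescence signal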
Active calls of the source: *; . = no result shown.

SMILES	AF4-AF9 inh	INS-1E GSIS act	E-sel inducer	rRNA inh HTS	RAD52 anneal inh	RAD54 branch
O=C1/C(=C/c2ccncc2)Cc2ccccc21	1	0	0	3	-4	14
CCN(CC)CCNC(=S)Nc1ccc2nc(N3CCOCC3)cc(C)c2c1	7	21	0	8	22	2
Oc1[nH]c2ccccc2c1N=NC(=S)NCC1CCCO1 (centres undefined)	3	11	.	-19	-4	.
CC(C)C#Cc1cnc2c(c1)C(=O)N([C@@H](C)CO)C[C@H](C)[C@@H](CN(C)Cc1cccc(F)c1)O2	5	-9	1	-4	0	5
COc1ccc(NC(=O)N(C)C[C@H]2Oc3ccc(NC(=O)NC4CCCCC4)cc3CC(=O)N([C@H](C)CO)C[C@H]2C)cc1	-5	11	-2	2	6	7
COc1ccc(C(=O)Cn2nnc(-c3ccccc3F)n2)cc1	-2	17	.	-31*	-17	0
C[C@H](CO)N1C[C@H](C)[C@H](CN(C)S(=O)(=O)c2cccc(F)c2)Oc2ncc(C#CC3CC3)cc2C1=O	-1	-8	0	-3	1	1
C[C@H]1CN([C@@H](C)CO)C(=O)c2cc(NC(=O)CCC(F)(F)F)ccc2O[C@@H]1CN(C)C(=O)NC1CCCCC1	-2	1	-5	0	15	-11
O=C(C[C@@H]1C=C[C@H](NS(=O)(=O)c2ccccc2)[C@H](CO)O1)N1CCN(c2ccccc2)CC1	-2	2	0	0	-21	.
CCCNC(=O)N1CCC2(CC1)CN(C(=O)CC1CC1)[C@H](CO)c1c2c2ccc(OC)cc2n1C	.	0	.	1	.	.
C[C@@H]1CN([C@@H](C)CO)C(=O)c2cc(Br)cnc2O[C@@H]1CN(C)C(=O)C1CCOCC1	3	27	1	5	2	-9
O=[N+]([O-])c1cc(CN2CCN(c3cccc(C(F)(F)F)c3)CC2)c2cccnc2c1O	36*	-15	.	-24	-15	.
CCCc1nc2oc3ccccc3c(=O)c2c(=O)n1-c1ccccc1	0	-5	0	-30*	-17	-8
COc1ccccc1Cn1c(=S)[nH]c2ccc(Br)cc2c1=O	0	-1	0	3	11	11
CCCC(=O)Nc1ccc2c(c1)OC[C@H](C)N(C(=O)c1cnccn1)C[C@H](C)[C@@H](OC)CN(C)C2=O	-5	-18	0	1	1	.
N#C/C(=C\c1ccc(OCc2ccc(Cl)cc2)cc1)C(=O)Nc1cccc(C(=O)O)c1	2	-23	.	-27*	0	1
COc1ccc(NC(=O)N2CCCCN3[C@H](CO)[C@@H](c4ccc(C5=CCCC5)cc4)[C@H]3C2)cc1	12	.	.	.	65*	-1
O=C(NC1CC1)c1cc2cc3ccccc3nc2s1	-1	3	0	-21*	-10	2
C(=N\Nc1nc2ccccc2s1)/c1ccccn1	2	11	2	-30*	-16	.
N#CC1(NC(=O)CSc2nc3ccc([N+](=O)[O-])cc3s2)CCCCC1	2	-20	-2	-17*	1	.
Cc1ccc(S(=O)(=O)N[C@H]2CC[C@H](CCNC(=O)C3CCCC3)O[C@H]2CO)cc1	0	9	0	1	-4	-8
O=C(O)c1ccc(Cl)cc1NC(=O)C1CCN(S(=O)(=O)c2cccs2)CC1	-1	-2	0	-18*	-8	2
C[C@H]1CN([C@@H](C)CO)C(=O)Cc2cc(NC(=O)Nc3ccc4c(c3)OCO4)ccc2O[C@@H]1CN(C)C(=O)Nc1ccc(C(F)(F)F)cc1	3	-3	-1	3	12	-4
CCn1cc(C(=O)NC(=S)Nc2sc3c(c2C(=O)OC)CCCCCC3)cn1	.	74*	1	.	.	-2
Cc1nc2ccccc2n1Cc1ccc(Br)cc1	3	-27	.	-47*	-9	-4
SMILES	AF4-AF9 inh	INS-1E GSIS act	E-sel inducer	rRNA inh HTS	RAD52 anneal inh	RAD54 branch
CN(C)c1ccc(NC(=O)Cn2cc3c(n2)CCCC3)cc1	31*	-14	0	7	19	12
Cc1ccc(CN(C(=O)c2cccs2)C2CCS(=O)(=O)C2)cc1 (centres undefined)	2	57*	0	4	-1	-15
Cc1ccc(C(=O)NC(=C(Cl)Cl)S(=O)(=O)c2ccc(Cl)cc2)cc1	-4	-51	.	-24*	-10	.
C[C@@H]1CN([C@@H](C)CO)S(=O)(=O)c2ccc(Br)cc2O[C@H]1CN(C)C(=O)C1CC1	-1	21	.	-2	4	2
COc1ccc(S(=O)(=O)N2CC[C@@H]3[C@H]2c2cc(C#Cc4cccnc4)ccc2N[C@@H]3CO)cc1	-4	13	0	-5	-18	-1
COc1ccc2c3c([nH]c2c1)[C@@H](CO)N(Cc1ccncc1)CC31CN(CC2CCOCC2)C1	5	16	1	7	-12	.
CC[C@H](C)[C@H](NC(N)=O)C(=O)Nc1ccc(NC(C)=O)cc1	96*	6	.	29	-9	1
CCOc1ccc(NC(=S)NCc2cccnc2)cc1	.	11	3	-20*	0	-10
C[C@@H]1CN([C@H](C)CO)C(=O)c2cc(C#CC3CC3)cnc2O[C@H]1CN(C)C(=O)c1ccncc1	.	1	0	0	.	.
Cc1noc(C)c1S(=O)(=O)N(C)C[C@@H]1OCCCC[C@@H](C)Oc2ccc(NC(=O)NC3CCCCC3)cc2C(=O)N([C@H](C)CO)C[C@H]1C	0	-20	0	1	-5	-3
Cc1cccc(C)c1NC(=O)CN(C)C(=O)c1ccc(-n2cncn2)c([N+](=O)[O-])c1	-1	1	50*	2	-1	4
CCCn1cnc2cc(NCc3cccc(OC)c3O)ccc21	.	.	.	.	.	-7
Cc1c(O)ccc2c(CN(C)Cc3ccccc3)cc(=O)oc12	-10	5	0	-25*	-5	8
Cc1noc(C)c1NC(=O)Nc1ccc2c(c1)CC(=O)N([C@@H](C)CO)C[C@@H](C)[C@H](CN(C)C(=O)Nc1ccccc1)O2	-3	16	0	3	-7	3
O=C1c2ccccc2-c2ccc(C(=O)N3CCCCC3)cc21	4	4	-1	-25*	-12	.
O=C(O)C/C(=C\c1cccc(NC(=O)c2ccccc2Cl)c1)c1nc2ccccc2s1	-4	11	.	-35*	-17	5
C[C@@H]1CN([C@@H](C)CO)C(=O)Cc2cc(NC(=O)Cn3cnnn3)ccc2O[C@H]1CN(C)Cc1ccc(Cl)c(Cl)c1	9	-2	0	-21	17	-8
